From ChEMBL document CHEMBL5705904 (N Engl J Med, 2016)
The source made the active and inactive calls. No cut-off for these calls is given here.

How the values were obtained:
[1] = Terminal elimination half life in human at 100 mg, po BID administered for 8 days by LC-MS/MS analysis; format: ADME, organism-based; settings: in vivo, time 8 day, read-out: LambdaZ (converted)
[2] = molecular target: Tyrosine-protein kinase Lyn (Homo sapiens, UniProt P07948); test: Inhibition of recombinant LYN (unknown origin) preincubated for 1 hr in presence of ATP by Z-Lyte assay
Summary of the method: (§1)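 Recombinant kinase activity was measured by Z'-LYTE with ATP at each enzyme's Km. Inhibitor came from a 10 mM DMSO stock and was tested at 10 concentrations. Compound was preincubated with kinase for 1 h before ATP addition started the reaction, for about 2 h total compound-kinase exposure. IC50 is from 2–3 independent experiments.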

[3] = AUC(0 to 24 hrs) in human at 100 mg, po BID administered for 8 days by LC-MS/MS analysis; format: ADME, organism-based; settings: in vivo, time 8 day
Summary of the method: (§2)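 Steady-state plasma sampling on cycle 1 day 8 in patients, predose and 0.25, 0.5, 0.75, 1, 2, 4 and 6 h post-dose, into lithium heparin. Plasma was stored at -80°C. Drug was quantified by validated LC-MS/MS against a stable labeled internal standard, using only values at or above LLOQ and nominal sampling times.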

[4] = Half life in human at 100 mg, po BID administered for 8 days by LC-MS/MS analysis; format: ADME, organism-based; settings: in vivo, time 8 day; summary of the method: as §2
[5] = Apparent oral clearance in human at 250 mg, po administered for 8 days by LC-MS/MS analysis; format: ADME, organism-based; settings: in vivo, time 8 day; summary of the method: as §2
[6] = AUC(0 to 24 hrs) in human at 250 mg, po administered for 8 days by LC-MS/MS analysis; format: ADME, organism-based; settings: in vivo, time 8 day; summary of the method: as §2
[7] = Half life in human at 100 mg, po administered for 8 days by LC-MS/MS analysis; format: ADME, organism-based; settings: in vivo, time 8 day; summary of the method: as §2
[8] = Terminal elimination half life in human at 400 mg, po administered for 8 days by LC-MS/MS analysis; format: ADME, organism-based; settings: in vivo, time 8 day, read-out: LambdaZ (converted)
[9] = Cmax in human at 400 mg, po administered for 8 days by LC-MS/MS analysis; format: ADME, organism-based; settings: in vivo, time 8 day; summary of the method: as §2
[10] = Apparent volume of distribution during terminal phase in human at 100 mg, po BID administered for 8 days by LC-MS/MS analysis; format: ADME, organism-based; settings: in vivo, time 8 day, read-out: Vz/F; summary of the method: as §2
[11] = Cmax in human at 250 mg, po administered for 8 days by LC-MS/MS analysis; format: ADME, organism-based; settings: in vivo, time 8 day; summary of the method: as §2
[12] = molecular target: Tyrosine-protein kinase Blk (Homo sapiens, UniProt P51451); test: Inhibition of recombinant BLK (unknown origin) preincubated for 1 hr in presence of ATP by Z-Lyte assay; summary of the method: as §1
[13] = Apparent volume of distribution during terminal phase in human at 175 mg, po administered for 8 days by LC-MS/MS analysis; format: ADME, organism-based; settings: in vivo, time 8 day, read-out: Vz/F; summary of the method: as §2
[14] = AUC(0 to 6 hrs) in human at 250 mg, po administered for 8 days by LC-MS/MS analysis; format: ADME, organism-based; settings: in vivo, time 8 day; summary of the method: as §2
[15] = AUC(0 to 12 hrs) in human at 250 mg, po administered for 8 days by LC-MS/MS analysis; format: ADME, organism-based; settings: in vivo, time 8 day; summary of the method: as §2
[16] = AUC(0 to 12 hrs) in human at 400 mg, po administered for 8 days by LC-MS/MS analysis; format: ADME, organism-based; settings: in vivo, time 8 day; summary of the method: as §2
[17] = Half life in human at 400 mg, po administered for 8 days by LC-MS/MS analysis; format: ADME, organism-based; settings: in vivo, time 8 day; summary of the method: as §2
[18] = Apparent oral clearance in human at 100 mg, po BID administered for 8 days by LC-MS/MS analysis; format: ADME, organism-based; settings: in vivo, time 8 day; summary of the method: as §2
[19] = AUC(0 to 24 hrs) in human at 175 mg, po administered for 8 days by LC-MS/MS analysis; format: ADME, organism-based; settings: in vivo, time 8 day; summary of the method: as §2
[20] = Drug accumulation in human at 100 to 400 mg, po administered for 6 hrs by LC-MS/MS analysis; format: ADME, organism-based; settings: in vivo, dose 100-400 mg
[21] = molecular target: Tyrosine-protein kinase Fyn (Homo sapiens, UniProt P06241); test: Inhibition of recombinant FYN (unknown origin) preincubated for 1 hr […] by Z-Lyte assay; summary of the method: as §1
[22] = Tmax in human at 100 mg, po BID administered for 8 days by LC-MS/MS analysis; format: ADME, organism-based; settings: in vivo, time 8 day
Summary of the method: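 Patient plasma sampled on cycle 1 day 8 at predose and 0.25, 0.5, 0.75, 1, 2, 4 and 6 h post-dose, in lithium heparin. […] Tmax read directly from each individual's data; summarized descriptively.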

[23] = AUC(0 to infinity) in human at 100 mg, po administered for 8 days by LC-MS/MS analysis; format: ADME, organism-based; settings: in vivo, time 8 day; summary of the method: as §2
[24] = AUC(0 to 12 hrs) in human at 175 mg, po administered for 8 days by LC-MS/MS analysis; format: ADME, organism-based; settings: in vivo, time 8 day; summary of the method: as §2
[25] = Cmax in human at 175 mg, po administered for 8 days by LC-MS/MS analysis; format: ADME, organism-based; settings: in vivo, time 8 day; summary of the method: as §2
[26] = Terminal elimination half life in human at 100 mg, po administered for 8 days by LC-MS/MS analysis; format: ADME, organism-based; settings: in vivo, time 8 day, read-out: LambdaZ (converted)
[27] = Cmax in human at 100 mg, po administered for 8 days by LC-MS/MS analysis; format: ADME, organism-based; settings: in vivo, time 8 day; summary of the method: as §2
[28] = molecular target: T1, Tyrosine-protein kinase TXK (Homo sapiens, UniProt P42681); test: Inhibition of recombinant TXK (unknown origin) preincubated for 1 hr in presence of ATP by Z-Lyte assay
T1 sequence (P42681 whole entry): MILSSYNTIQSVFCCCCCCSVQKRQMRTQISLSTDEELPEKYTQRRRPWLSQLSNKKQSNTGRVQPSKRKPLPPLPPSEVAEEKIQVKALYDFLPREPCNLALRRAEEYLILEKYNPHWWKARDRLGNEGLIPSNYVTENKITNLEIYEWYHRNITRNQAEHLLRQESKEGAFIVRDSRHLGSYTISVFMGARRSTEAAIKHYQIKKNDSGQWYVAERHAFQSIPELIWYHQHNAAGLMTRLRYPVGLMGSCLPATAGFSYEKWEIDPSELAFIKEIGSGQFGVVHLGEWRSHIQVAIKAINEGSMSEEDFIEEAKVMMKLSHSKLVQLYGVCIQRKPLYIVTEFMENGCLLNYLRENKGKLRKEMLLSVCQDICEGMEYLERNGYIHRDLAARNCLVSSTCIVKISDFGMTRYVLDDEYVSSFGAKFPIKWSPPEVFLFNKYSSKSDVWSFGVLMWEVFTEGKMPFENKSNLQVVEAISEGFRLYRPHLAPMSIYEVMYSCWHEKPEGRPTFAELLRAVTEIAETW

[29] = molecular target: Tyrosine-protein kinase BTK (Homo sapiens) (UniProt Q06187); settings: Platelet, dose 25-1000 nM, time 30.0 min
[30] = AUC(0 to infinity) in human at 175 mg, po administered for 8 days by LC-MS/MS analysis; format: ADME, organism-based; settings: in vivo, time 8 day; summary of the method: as §2
[31] = AUC(0 to infinity) in human at 400 mg, po administered for 8 days by LC-MS/MS analysis; format: ADME, organism-based; settings: in vivo, time 8 day; summary of the method: as §2

Sequence of Tyrosine-protein kinase Fyn (P06241 whole entry): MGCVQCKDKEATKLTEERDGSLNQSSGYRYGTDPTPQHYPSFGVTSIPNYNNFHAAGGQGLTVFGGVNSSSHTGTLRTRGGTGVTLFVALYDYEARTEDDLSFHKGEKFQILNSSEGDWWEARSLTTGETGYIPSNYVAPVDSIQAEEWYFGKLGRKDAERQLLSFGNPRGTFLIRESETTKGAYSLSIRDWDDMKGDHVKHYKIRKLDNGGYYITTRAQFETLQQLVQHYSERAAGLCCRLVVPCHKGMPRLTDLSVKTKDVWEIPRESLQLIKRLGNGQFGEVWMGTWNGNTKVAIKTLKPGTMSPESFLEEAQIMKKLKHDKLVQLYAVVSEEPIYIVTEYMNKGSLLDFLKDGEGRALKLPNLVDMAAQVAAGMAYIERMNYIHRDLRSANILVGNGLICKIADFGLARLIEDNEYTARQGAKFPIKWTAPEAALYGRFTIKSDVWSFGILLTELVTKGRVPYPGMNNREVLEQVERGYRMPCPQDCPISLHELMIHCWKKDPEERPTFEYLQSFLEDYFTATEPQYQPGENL
Sequence of Tyrosine-protein kinase BTK (Homo sapiens) (Q06187 whole entry): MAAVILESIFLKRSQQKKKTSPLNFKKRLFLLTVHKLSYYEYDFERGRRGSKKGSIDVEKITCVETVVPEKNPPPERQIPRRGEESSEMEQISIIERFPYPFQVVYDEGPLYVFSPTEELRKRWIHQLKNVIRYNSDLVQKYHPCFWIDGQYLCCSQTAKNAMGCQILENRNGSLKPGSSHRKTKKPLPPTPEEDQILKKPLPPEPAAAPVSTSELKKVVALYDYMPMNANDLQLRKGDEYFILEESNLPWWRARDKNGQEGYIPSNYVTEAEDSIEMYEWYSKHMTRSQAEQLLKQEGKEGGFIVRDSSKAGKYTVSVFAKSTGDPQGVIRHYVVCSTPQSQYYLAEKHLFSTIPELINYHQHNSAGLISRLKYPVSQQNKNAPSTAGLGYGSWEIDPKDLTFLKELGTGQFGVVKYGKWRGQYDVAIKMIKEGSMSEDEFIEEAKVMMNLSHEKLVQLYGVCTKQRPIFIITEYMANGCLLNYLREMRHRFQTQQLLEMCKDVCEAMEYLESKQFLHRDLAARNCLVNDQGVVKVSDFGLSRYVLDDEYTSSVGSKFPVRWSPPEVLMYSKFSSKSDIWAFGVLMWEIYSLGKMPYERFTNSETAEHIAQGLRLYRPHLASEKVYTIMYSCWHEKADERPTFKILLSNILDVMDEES
Sequence of Tyrosine-protein kinase Blk (P51451 whole entry): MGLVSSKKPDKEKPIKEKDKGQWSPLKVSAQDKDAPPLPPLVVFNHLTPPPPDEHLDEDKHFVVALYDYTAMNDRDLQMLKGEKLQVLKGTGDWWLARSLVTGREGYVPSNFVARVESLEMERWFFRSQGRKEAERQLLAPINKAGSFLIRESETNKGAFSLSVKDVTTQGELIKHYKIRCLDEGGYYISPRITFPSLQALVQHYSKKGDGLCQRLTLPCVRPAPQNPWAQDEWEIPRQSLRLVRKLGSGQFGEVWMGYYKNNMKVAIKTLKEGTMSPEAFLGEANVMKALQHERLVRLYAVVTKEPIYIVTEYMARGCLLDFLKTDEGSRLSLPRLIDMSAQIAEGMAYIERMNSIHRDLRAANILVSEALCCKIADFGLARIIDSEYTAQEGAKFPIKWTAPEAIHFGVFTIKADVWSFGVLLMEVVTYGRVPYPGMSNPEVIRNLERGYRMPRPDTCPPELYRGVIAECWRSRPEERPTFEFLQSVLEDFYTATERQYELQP
Sequence of Tyrosine-protein kinase Lyn (P07948 whole entry): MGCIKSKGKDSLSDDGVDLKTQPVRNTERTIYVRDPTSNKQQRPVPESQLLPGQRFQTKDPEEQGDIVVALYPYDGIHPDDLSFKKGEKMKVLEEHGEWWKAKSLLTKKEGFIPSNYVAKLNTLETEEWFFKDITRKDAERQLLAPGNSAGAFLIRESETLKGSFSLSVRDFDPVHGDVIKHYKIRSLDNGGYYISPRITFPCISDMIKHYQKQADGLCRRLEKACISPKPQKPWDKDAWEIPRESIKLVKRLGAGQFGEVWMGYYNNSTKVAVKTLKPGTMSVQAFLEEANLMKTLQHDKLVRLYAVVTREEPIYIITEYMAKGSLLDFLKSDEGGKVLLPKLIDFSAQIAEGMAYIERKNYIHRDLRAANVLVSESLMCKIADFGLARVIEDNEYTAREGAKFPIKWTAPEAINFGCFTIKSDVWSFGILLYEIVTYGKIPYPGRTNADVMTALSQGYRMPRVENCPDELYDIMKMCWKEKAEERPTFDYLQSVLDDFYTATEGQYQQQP

k el at 192 h [1]: 0.000188 s⁻¹
IC50 [2]: > 1 µM
AUC at 192 h [3]: 1.85 µg·h/mL
half-life [4]: 1.13 h
CL/F [5]: 2170 mL/min
AUC at 192 h [6]: 2.31 µg·h/mL
half-life [7]: 1.16 h
k el at 192 h [8]: 0.000161 s⁻¹
Cmax [9]: 0.902 µg/mL
Vd/F [10]: 361 L
Cmax [11]: 1.35 µg/mL
IC50 [12]: > 1 µM
Vd/F [13]: 317 L
AUC at 192 h [14]: 1.99 µg·h/mL
AUC at 192 h [15]: 2.31 µg·h/mL
AUC at 192 h [16]: 1.85 µg·h/mL
half-life [17]: 1.39 h
CL/F [18]: 2750 mL/min
AUC at 192 h [19]: 1.16 µg·h/mL
Drug uptake [20]: Not Active
IC50 [21]: > 1 µM
Tmax [22]: 1 h
AUC(0-inf) [23]: 0.603 µg·h/mL
AUC at 192 h [24]: 1.16 µg·h/mL
Cmax [25]: 0.805 µg/mL
k el at 192 h [26]: 0.00017 s⁻¹
Cmax [27]: 0.529 µg/mL
IC50 [28]: 0.368 µM
inhibition [29]: inactive
AUC(0-inf) [30]: 1.16 µg·h/mL
AUC(0-inf) [31]: 1.87 µg·h/mL
SMILES: CC#CC(=O)N1CCC[C@H]1c1nc(-c2ccc(C(=O)Nc3ccccn3)cc2)c2c(N)nccn12 [ACALABRUTINIB]
